These results are taken from ChEMBL document CHEMBL3046282, “Synthesis, insecticidal activity, crystal structure, and molecular docking studies of nitenpyram analogues with an ω-hydroxyalkyl ester arm anchored on the tetrahydropyrimidine ring” (2012).

SMILES strings stand for the structures. ≈ marks a conversion by molar mass, not a printed value. Calls of active or inactive are those of the source. No cut-off for these calls is given here.

Assay [1] relates to Nilaparvata lugens. As to the kind of experiment: Insecticidal activity against Nilaparvata lugens (brown planthopper) assessed as mortality at 25 degC after 72 hr. It counts as functional.
The test system of assay [2] is Nilaparvata lugens. Put plainly: Insecticidal activity against Nilaparvata lugens (brown planthopper) assessed as mortality at 25 degC after 72 hr at 100 mg/L. It counts as functional. Summed up: (§1)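 Standard spray test with slight modification. Compounds dissolved in DMF, then serially diluted with water containing Triton X-80 (0.1 mg/L). Groups of 12 insects in glass Petri dishes sprayed with a Potter sprayer, air-dried, then held under normal rearing conditions (25±1 °C, […], 12 h light). Scored at 72 h on a 0–100 scale against a negative control, using kill count and size of live insects. Three replicates.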

The test system of assay [3] is Myzus persicae. Put plainly: Insecticidal activity against Myzus persicae (green peach aphid) assessed as mortality at 25 degC after 72 hr at 100 mg/L. It counts as functional.
In assay [4] the test system is Nilaparvata lugens. As to the kind of experiment: Insecticidal activity against Nilaparvata lugens (brown planthopper) assessed as mortality at 25 degC after 72 hr at 20 mg/L. It counts as functional. A digest of the protocol: as §1
For assay [5], the system named is Myzus persicae. As to the kind of experiment: Insecticidal activity against Myzus persicae (green peach aphid) assessed as mortality at 25 degC after 72 hr at 4 mg/L. It counts as functional.
Assay [6] relates to Nilaparvata lugens. As to the kind of experiment: Insecticidal activity against Nilaparvata lugens (brown planthopper) assessed as mortality at 25 degC after 72 hr at 4 mg/L. It counts as functional. Summed up:
as §1

The nature of assay [7]: Binding affinity to nicotinic acetylcholine receptor assessed as hydrogen bonding.
Assay [8] concerns Myzus persicae. As to the kind of experiment: Insecticidal activity against Myzus persicae (green peach aphid) assessed as mortality at 25 degC after 72 hr at 20 mg/L. It counts as functional.
Assay [9] concerns Myzus persicae. Put plainly: Insecticidal activity against Myzus persicae (green peach aphid) assessed as mortality at 25 degC after 72 hr. It counts as functional.

Broadly, the LC50 is the concentration that kills 50% of the test population. In general, mortality refers to the percentage killed.

In the case of `CCN(Cc1ccc(Cl)nc1)C1=C([N+](=O)[O-])CN(C(CC(C)C)C(=O)OCCO)CN1C` (centres undefined), the LC50 in assay [1] was determined as 0.17 µg/mL (≈ 0.362 µM); in assay [9] (Myzus persicae, 72 h) it was 0.17 µg/mL (≈ 0.362 µM). The mortality at 100 µg/mL in [2] and in assay [3] was 100% in each case. Further, the mortality at 20 µg/mL in assay [4] and in assay [8] was 100% throughout. Moreover, the mortality at 4 µg/mL in assay [5] is 100%; in assay [6] it was 95%. In addition, in [7], the outcome was Active.
As for `CCN(Cc1ccc(Cl)nc1)C1=C([N+](=O)[O-])CN(CC(=O)OCCCCCO)CN1C`, the mortality at 100 µg/mL in [2] was found to be 90%; in [3], 100%. The mortality at 20 µg/mL in [4] was determined as 23%; in assay [8], 25%.
For `CCN(Cc1ccc(Cl)nc1)C1=C([N+](=O)[O-])CN(CCC(=O)OCCCCO)CN1C` the same measures were 100%, 100%, 80% and 83%.
Regarding `CCN(Cc1ccc(Cl)nc1)C1=C([N+](=O)[O-])CN(CCCC(=O)OCCCCO)CN1C`, the mortality at 100 µg/mL in assay [2] worked out at 100%; in assay [3], 95%. Moreover, the figures for the mortality at 20 µg/mL in assay [4] and in assay [8] were 78% and 70%, respectively.
On the same counts, the results for `CCN(Cc1ccc(Cl)nc1)C1=C([N+](=O)[O-])CN(CCC(=O)OCCCCCCO)CN1C` are 90%, 95%, 25% and 33%.
With `CCN(Cc1ccc(Cl)nc1)C1=C([N+](=O)[O-])CN(CCC(=O)OCCCO)CN1C`, the mortality at 100 µg/mL in [2] and in assay [3] was 100% throughout. The mortality at 20 µg/mL stood at 98% in assay [4] and 100% in [8]. Besides, the mortality at 4 µg/mL in [5] stood at 55%; in assay [6], 70%.
In the case of `CCN(Cc1ccc(Cl)nc1)C1=C([N+](=O)[O-])CN(CC(=O)OCCCCCCO)CN1C`, the mortality at 100 µg/mL in assay [2] was determined as 90%; in assay [3], 95%. Moreover, the mortality at 20 µg/mL in [4] was 15%; in assay [8] it was 10%.
As to `CCN(Cc1ccc(Cl)nc1)C1=C([N+](=O)[O-])CN(CCCC(=O)OCCO)CN1C`, the mortality at 100 µg/mL in assay [2] and in [3] was 100% throughout. The mortality at 20 µg/mL worked out at 90% in [4] and 100% in assay [8]. Besides, the mortality at 4 µg/mL in assay [5] worked out at 10%.
Take `CCN(Cc1ccc(Cl)nc1)C1=C([N+](=O)[O-])CN(CC(=O)OCCCO)CN1C`: the mortality at 100 µg/mL in assay [2] and in assay [3] was 100% each time. Besides, the figures for the mortality at 20 µg/mL in assay [4] and in [8] were 45% and 50%, respectively.
Consider `CCN(Cc1ccc(Cl)nc1)C1=C([N+](=O)[O-])CN(CCC(=O)OCCCCCO)CN1C`, for which the mortality at 100 µg/mL turned out to be 100% in assay [2] and 98% in assay [3]. Moreover, the mortality at 20 µg/mL came to 40% in [4] and 50% in assay [8].
With `CCN(Cc1ccc(Cl)nc1)C1=C([N+](=O)[O-])CN(C(Cc2ccc(O)cc2)C(=O)OCCO)CN1C` (single isomer, unassigned; (+)), the mortality at 100 µg/mL in assay [2] was 80%; in [3], 85%. Also, the values for the mortality at 20 µg/mL in assay [4] and in assay [8] were 15% and 10%, respectively.
Take `CCN(Cc1ccc(Cl)nc1)C1=C([N+](=O)[O-])CN(C(CC(C)C)C(=O)OC)CN1C` (centres undefined): in assay [1], the 50% lethal concentration (LC50) was 0.216 µg/mL (≈ 0.491 µM). Moreover, in assay [2], the mortality at 100 µg/mL was found to be 100%. The mortality at 20 µg/mL in assay [4] amounted to 100%. Besides, in assay [6], the mortality at 4 µg/mL was 50%.
In the case of `CCN(Cc1ccc(Cl)nc1)C1=C([N+](=O)[O-])CN(CCC(=O)OCCO)CN1C`, in assay [1], the 50% lethal concentration (LC50) came to 0.154 µg/mL (≈ 0.36 µM). The mortality at 100 µg/mL in assay [2] and in assay [3] was 100% throughout. The mortality at 20 µg/mL in assay [4] and in assay [8] was 100% throughout. The mortality at 4 µg/mL in [5] and in [6] was 100% each time. The outcome in assay [7] was Active.
Turning to `CCN(Cc1ccc(Cl)nc1)C1=C([N+](=O)[O-])CN(CCCC(=O)OCCCO)CN1C`, the mortality at 100 µg/mL in assay [2] and in assay [3] was 100% in each case. In addition, the values for the mortality at 20 µg/mL in assay [4] and in [8] were 80% and 92%, respectively.
Consider `CCN(Cc1ccc(Cl)nc1)C1=C([N+](=O)[O-])CN(C(C(=O)OCCO)c2ccc(Cl)cc2)CN1C` (centres undefined), for which the mortality at 100 µg/mL in assay [2] and in assay [3] was 95% in each case. The mortality at 20 µg/mL in assay [4] and in assay [8] was 25% each time.
Consider `CCN(Cc1ccc(Cl)nc1)C1=C([N+](=O)[O-])CN(C(C(=O)OCCO)C(C)C)CN1C` (centres undefined), for which the mortality at 100 µg/mL in assay [2] turned out to be 95%; in assay [3], 100%. In addition, the mortality at 20 µg/mL came out at 65% in assay [4] and 58% in [8].
Consider `CCN(Cc1ccc(Cl)nc1)C1=C([N+](=O)[O-])CN(C(Cc2ccccc2)C(=O)OCCO)CN1C` (centres undefined), for which the mortality at 100 µg/mL in assay [2] stood at 80%; in assay [3], 90%. Further, the mortality at 20 µg/mL in assay [4] was found to be 20%; in [8], 15%.
Turning to `CCN(Cc1ccc(Cl)nc1)C1=C([N+](=O)[O-])CN(CCCC(=O)OCCCCCO)CN1C`, the mortality at 100 µg/mL was 98% in assay [2] and 95% in assay [3]. For the same molecule, the figures for the mortality at 20 µg/mL in [4] and in assay [8] were 15% and 25%, respectively.
`CCN(Cc1ccc(Cl)nc1)C1=C([N+](=O)[O-])CN(CCC(=O)OC(C)C)CN1C`: in assay [2], the mortality at 100 µg/mL amounted to 100%. Further, the mortality at 20 µg/mL in assay [4] came out at 100%. Moreover, in assay [6], the mortality at 4 µg/mL stood at 70%.
For `CCC(C)C(C(=O)OCCO)N1CC([N+](=O)[O-])=C(N(CC)Cc2ccc(Cl)nc2)N(C)C1` (single isomer, unassigned; (+)), the mortality at 100 µg/mL in assay [2] and in assay [3] was 100% throughout. Also, the mortality at 20 µg/mL in [4] and in assay [8] was 95% each time. The figures for the mortality at 4 µg/mL in [5] and in assay [6] were 30% and 35%, respectively.
For `CCCOC(=O)CCN1CC([N+](=O)[O-])=C(N(CC)Cc2ccc(Cl)nc2)N(C)C1`, in [2], the mortality at 100 µg/mL is 100%. Also, in [4], the mortality at 20 µg/mL was 100%. In addition, the mortality at 4 µg/mL in assay [6] was 75%.
Turning to `CCN(Cc1ccc(Cl)nc1)/C(=C/[N+](=O)[O-])NC` [NITENPYRAM], the mortality at 100 µg/mL in assay [2] and in assay [3] was 100% throughout. Also, the mortality at 20 µg/mL in assay [4] and in assay [8] was 100% throughout. Besides, the mortality at 4 µg/mL in [5] and in [6] was 100% throughout. In [9], the LC100 was found to be 0.129 mg/L.
In the case of `CCN(Cc1ccc(Cl)nc1)C1=C([N+](=O)[O-])CN(CC(=O)OCCCCO)CN1C`, the mortality at 100 µg/mL was 95% in assay [2] and 100% in assay [3]. In addition, the mortality at 20 µg/mL in assay [4] came to 30%; in assay [8] it was 33%.
With `CCN(Cc1ccc(Cl)nc1)C1=C([N+](=O)[O-])CN(CC(=O)OCCO)CN1C`, the mortality at 100 µg/mL in assay [2] and in assay [3] was 100% throughout. Moreover, the mortality at 20 µg/mL was found to be 50% in assay [4] and 58% in assay [8].
For `CCN(Cc1ccc(Cl)nc1)C1=C([N+](=O)[O-])CN(C(C)C(=O)OCCO)CN1C` (single isomer, unassigned; (+)), the figures for the mortality at 100 µg/mL in assay [2] and in assay [3] were 95% and 100%, respectively. The mortality at 20 µg/mL is 45% in assay [4] and 40% in assay [8].
As to `CCN(Cc1ccc(Cl)nc1)C1=C([N+](=O)[O-])CN(CCCC(=O)OCCCCCCO)CN1C`, the mortality at 100 µg/mL was 90% in assay [2] and 88% in [3]. Further, the mortality at 20 µg/mL in assay [4] and in assay [8] was 10% each time.
